Source: PubChem (The Scripps Research Institute Molecular Screening Center)
OX1R antag-1 – antagonists of human orexin 1 receptor (OX1R). O43613. OX1R-expressing cells, FRET antagonist read-out. inhibition, % at 6.6 µM. hit rate 1.8% among 330,000. AID 485270; in the data active means inhibition mostly above about 38%, no sharp cut-off; inactive means mostly below about 40%;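 further: 0% = agonist challenge alone and 100% = reference antagonist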
OX1R antag-2 – antagonists of human orexin 1 receptor; O43613; CHO/OX1R cells, Fluo-8 calcium fluorescence, orexin A; inhibition, % at 5 µM; hit rate 0.43% among 330,000;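 active means inhibition above its plate's threshold, mean inhibition of all tested compounds on the plate plus 3 SD, cut at about 37% in these data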;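 further: 0% = orexin A challenge wells and 100% = SB-334867-A antagonist wells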
GPR7 antagonist – blocks human GPR7 receptor signaling; inhibition, % at 4.4 µM; hit rate 1.1% among 290,000; GPR7-expressing cells, fluorescence antagonist assay; P48145; in the data active means inhibition above about 16%, passing the limit was not always enough;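 further: cells stimulated with the agonist NPW; 0% = agonist with vehicle and 100% = vehicle without agonist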
Target sequence (P48145 whole entry, looked up): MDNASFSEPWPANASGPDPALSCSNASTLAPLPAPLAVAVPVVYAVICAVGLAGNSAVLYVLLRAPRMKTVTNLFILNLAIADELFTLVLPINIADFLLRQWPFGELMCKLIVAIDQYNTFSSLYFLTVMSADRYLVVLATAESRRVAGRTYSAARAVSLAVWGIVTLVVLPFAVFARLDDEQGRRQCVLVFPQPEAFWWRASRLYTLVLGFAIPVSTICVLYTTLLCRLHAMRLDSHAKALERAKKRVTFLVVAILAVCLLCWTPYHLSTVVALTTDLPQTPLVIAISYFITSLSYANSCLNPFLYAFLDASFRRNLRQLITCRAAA
TAAR1 antagonist – antagonists of human TAAR1; CHO RD-HGA16 TAAR1, Fluo-8 calcium fluorescence, antagonist; inhibition, % at 3 µM; hit rate 1.5% among 360,000; Q96RJ0;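 active means inhibition above a per-plate cutoff, the mean inhibition of test compounds on that plate plus 3 SD, cut at about 49% in these data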;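 further: 0% = DMSO plus EC80 beta-PEA response and 100% = DMSO alone without agonist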
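test system = CHO RD-HGA16 cells bearing hTAAR1 | replication = singlicate | controls = DMSO-only wells and EC80 β-PEA-stimulated wells | reagent = EC80 β-phenethylamine stimulus | read-out basis = percent inhibition of PEA-evoked calcium signal, max/basal emission ratio | schedule = seeding 17-24 h prior, 75-min 37 °C, 30-min RT dye loading | signal = kinetic Fluo-8 calcium fluorescence measurement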
CHO parental Ca – signal in parental CHO cells, OX1R antagonist counter-screen; parental CHO-K1, ATP-induced calcium, Fluo-8 fluorescence; inhibition, % at 5.6 µM; hit rate 0.63% among 330,000;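 active means inhibition above that plate's mean sample inhibition plus 3 SD, cut at about 26% in these data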;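 further: 0% = ATP-challenged DMSO wells and 100% = DMSO wells without ATP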
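test system = CHO parental line | reagent = ATP stimulus | measured by = intracellular calcium via Fluo-8 no-wash fluorescent dye | control set = ATP and no-ATP DMSO wells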
TAAR1 agonist – human TAAR1 agonism; Q96RJ0; activation, % at 3 µM; hit rate 0.99% among 360,000; CHO RD-HGA16 TAAR1, Fluo-8 calcium fluorescence; vehicle wells 0%, saturating PEA agonist 100%;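 active means activation above the mean activation of all test compounds in the run plus 3 SD, cut at about 38% in these data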
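Test system: RD-HGA16 (CHO) cells co-expressing Gα16 and hTAAR1 | Doses: Single dose, 3 µM | Schedule: 17-24 h seeding, 75 min 37 °C dye, 30 min RT | Evaluation: % activation from peak over basal fluorescence ratio, DMSO-to-PEA scaled | Technique: Kinetic Fluo-8 calcium fluorescence | Benchmarks: Low control DMSO, high control PEA (EC100)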
* = called active by the depositor; x = not tested or not shown. An excerpt weighted towards active compounds, which were near 4.5% of everything screened.

SMILES	OX1R antag-1	OX1R antag-2	GPR7 antagonist	TAAR1 antagonist	CHO parental Ca	TAAR1 agonist
COc1cc(NC(=O)C2CCC(CNS(=O)(=O)c3csc(C(N)=O)c3)CC2)cc(OC)c1 (centres undefined)	4	3	1	-8	-8	1
Cc1cc(=O)[nH]c(SCC(=O)C23CC4CC(CC(C4)C2)C3)c1C#N	40*	-20	8	-9	-9	16
CC1(C(=O)Nc2cnc3ccccc3c2)CCN1Cc1cc2ccccc2o1 (centres undefined)	x	x	x	49*	x	1
COc1ccc(Nc2ccncc2[N+](=O)[O-])cc1	41*	-13	-8	13	3	3
COc1cccc(N2CCN(CC(=O)Nc3ccccc3C(=O)NCCc3ccccc3)CC2)c1	4	0	x	53*	-27	30
COC(=O)[C@@]12C[C@@H](CC(=O)NCCc3ccccc3OC)C(=O)N(Cc3cccc4ccccc34)C1=CCC(C)(C)C2	x	x	x	-19	x	23
N#Cc1cccc2cnccc12	38	-4	19*	-26	-8	6
O=S(=O)(Nc1cccc(-c2cn3c(n2)SCC3)c1)c1ccccc1F	23	-10	5	-13	-5	1
CNc1nc(NC)c2cn[nH]c2n1	x	x	x	-7	x	2
COc1ccc(CCN2CC(C(=O)NCc3ccco3)CC2=O)cc1OC (centres undefined)	12	-4	3	4	-4	7
COCCn1c(SCC(=O)Nc2ccc3c(c2)OCCO3)nnc1-c1c[nH]c2ccccc12	50*	6	7	7	-31	3
Cn1nc(C(F)(F)F)c(CO)c1Sc1ccc(F)cc1	15	-2	1	-5	29*	8
O=C(Nc1ccc2[nH]c(=O)[nH]c2c1)c1ccc([N+](=O)[O-])o1	43*	-2	x	4	-7	1
O=C(Oc1ccccc1)c1ccccc1OS(=O)(=O)c1ccccc1	41	61*	-6	13	65*	0
Cc1ccc(-c2nnc(-c3cccc(NC(=O)c4cccs4)c3)o2)cc1	30	-17	-13	52*	8	4
CC(=O)Nc1cccc(-c2ccnc3c2CC(C)(C(=O)NCC2CC2)O3)c1 (centres undefined)	x	x	x	-12	x	-1
CCC(=O)Nc1ccc2c(c1)C(=O)N(C)C2=O	24	-23	2	-10	2	3
CCCCc1c(-c2ccccc2OC)ncn1Cc1ccc(C)cc1	x	x	x	28	x	6
Cc1oc(-c2ccccc2Cl)nc1CS(=O)CC(=O)NCCc1ccccc1 (centres undefined)	20	-43	3	-14	-22	38*
S=C(NCCc1ccccc1)Nc1cccc2cnccc12	44	26	7	6	52*	51*
O=C1Nc2ccccc2C(=O)N(Cc2ccccc2)C1C(=O)NC1CC1 (centres undefined)	x	x	x	-7	x	2
COCCCNc1c2c3c(cccc3[nH]c1=O)C(=O)c1ccccc1-2	56*	95*	-8	79*	89*	218*
O=C(Nc1ccc(Cl)c(Cl)c1)Nc1nccs1	18	25	-1	-1	22	43*
COc1cc(-c2nc3cnccn3c2Nc2ccc(C(C)C)cc2)ccc1O	-3	-8	-9	39	37*	22
COc1cc(/C=C(\C#N)c2nc3ccccc3[nH]2)ccc1OC(=O)c1ccco1	71*	14	2	18	2	11
SMILES	OX1R antag-1	OX1R antag-2	GPR7 antagonist	TAAR1 antagonist	CHO parental Ca	TAAR1 agonist
O=C1NC(=O)/C(=C\c2ccc(Br)o2)S1	38*	-21	-3	-10	-5	5
c1ccc(-c2nnc(N3CCN(c4ccccn4)CC3)c3ccccc23)cc1	14	-30	-9	50*	-20	4
COCCn1c(SCC(=O)NC(=O)NC2CCCC2)nc2ccccc2c1=O	5	7	x	5	-23	-1
COc1ccccc1Nc1nn2c(=O)c3ccc(C(=O)N4CCCC(C)C4)cc3nc2s1 (centres undefined)	23	-10	-4	50*	-3	6
COc1ccc(C(=O)N/C(=C\c2cn(S(=O)(=O)N(C)C)c3ccccc23)C(=O)NCCN2CCOCC2)cc1	5	-29	-6	-17	-19	0
COc1cc(-c2nnc(COC(=O)C3c4ccccc4Oc4ccccc43)o2)cc(OC)c1OC	43*	-12	11	40	-13	6
CN(C)CCCNc1cc(O)c2ncccc2c1	45*	-1	x	9	-11	6
CCc1ccc(OCC(=O)c2c(O)c3ccccc3oc2=O)cc1	57	-8	2	10	-5	-1
O=C1c2ccccc2C(=O)N1Cc1ccco1	12	-7	-9	11	-7	0
CNc1nc(NCc2ccccc2)c2sccc2n1	x	x	x	31	x	46*
CCc1cc2c(nc1CC)CCCN2S(=O)(=O)c1ccc(C(F)(F)F)cc1	x	x	x	-6	x	-1
COc1ccc(NC(=O)Nc2nc(C(N)C3CCCCC3)cs2)cc1 (centres undefined)	x	x	x	9	x	11
COc1ccc(NS(=O)(=O)c2ccc(Cl)c(NC(=O)c3ccccc3F)c2)cc1	49*	16	x	7	-11	-1
COc1ccc(OC)c2c1C(=O)CC2C (centres undefined)	x	x	x	-21	x	3
COc1ccc(N2CCN(C(=O)c3cc(N4C(=O)C5C6CCC(C6)C5C4=O)ccc3Cl)CC2)cc1 (centres undefined)	15	-23	20*	6	-19	12
C[C@H](CO)N1C[C@H](C)[C@@H](CN(C)C(=O)NC2CCCCC2)OCc2cn(nn2)CCCC1=O	x	x	x	-6	x	1
CC1CC(C)CN(C(=O)C(C)N2CCN(S(=O)(=O)c3cccs3)CC2)C1 (centres undefined)	4	-16	x	11	-16	9
COc1ccc(CN2C(=O)c3ccccc3C2C(=O)NCCc2ccccc2)c(OC)c1 (centres undefined)	14	-32	-7	-5	-14	1
COc1cc(CCC(=O)NCc2ccc3c(c2)OCO3)cc(OC)c1OC	1	-25	4	4	-12	-1
COc1ccc(CCNC(=O)c2cc3c(=O)n4ccccc4nc3n(CCCN3CCOCC3)c2=N)cc1OC	74*	8	-1	-5	-18	1
O=C(Nc1ccc(Br)cc1)c1ccc(F)c(S(=O)(=O)NCc2cccs2)c1	94*	55*	10	4	0	12
